According to ChEMBL document CHEMBL2040727, “Substituted thiazoles VI. Synthesis and antitumor activity of new 2-acetamido- and 2 or 3-propanamido-thiazole analogs” (2012):

Key:
Assay type in all cases: functional
K562 = assay: Growth inhibition of human K562 cells at 10 uM after 48 hrs by coulter counter analysis; details: K562, 48 h, read-out: GI
Summary of the method: (§1)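 Single-dose NCI 60-line panel screen of test compounds. Cells grown in RPMI 1640 with 10% FBS. Compounds dissolved in DMSO, then diluted in phosphate buffer saline (final DMSO below 1%). Wells run in duplicate at 6 × 10⁴ cells/ml. Controls held PBS and DMSO at matching dilutions. Incubation 48 h at 37 °C under humidified 5% CO2. Cells diluted tenfold in saline and counted by Coulter counter. Percent growth inhibition taken from mean-graph of treated-cell growth.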

ACHN = assay: Growth inhibition of human ACHN cells at 10 uM after 48 hrs by coulter counter analysis; details: read-out: GI; summary of the method: as §1
SNB-19 = assay: Growth inhibition of human SNB19 cells at 10 uM after 48 hrs by coulter counter analysis; details: SNB-19, 48 h, read-out: GI; summary of the method: as §1
HCC 2998 = assay: Growth inhibition of human HCC2998 cells at 10 uM after 48 hrs by coulter counter analysis; details: HCC 2998, 48 h, read-out: GI; summary of the method: as §1
NCI-H522 = assay: Growth inhibition of human NCI-H522 cells at 10 uM after 48 hrs by coulter counter analysis; details: NCI-H522, 48 h, read-out: GI; summary of the method: as §1
MDA-MB-468 = assay: Growth inhibition of human MDA-MB-468 cells at 10 uM after 48 hrs by coulter counter analysis; details: MDA-MB-468, 48 h, read-out: GI; summary of the method: as §1
KM12 = assay: Growth inhibition of human KM12 cells at 10 uM after 48 hrs by coulter counter analysis; details: KM12, 48 h, read-out: GI; summary of the method: as §1
SN12C = assay: Growth inhibition of human SN12C cells at 10 uM after 48 hrs by coulter counter analysis; details: read-out: GI; summary of the method: as §1
[1] = Growth inhibition of human NCI-ADR-RES cells at 10 uM after 48 hrs by coulter counter analysis; details: read-out: GI; summary of the method: as §1
UO-31 = assay: Growth inhibition of human UO31 cells at 10 uM after 48 hrs by coulter counter analysis; details: UO-31, 48 h, read-out: GI
Summary of the method: (§2)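 Single-dose screen in the NCI 60 cell line panel. Cells grown in RPMI 1640 with 10% FBS. Compounds dissolved in DMSO and diluted in phosphate buffered saline, final DMSO under 1%. Duplicate wells seeded from culture at 6 × 10⁴ cells/ml. Incubated 48 h at 37 °C, humidified, 5% CO2. Cells diluted tenfold in saline and Coulter-counted. Percent growth inhibition computed against PBS/DMSO controls.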

SK-MEL-5 = assay: Growth inhibition of human SK-MEL-5 cells at 10 uM after 48 hrs by coulter counter analysis; details: SK-MEL-5, 48 h, read-out: GI; summary of the method: as §1
NCI-H460 = assay: Growth inhibition of human NCI-H460 cells at 10 uM after 48 hrs by coulter counter analysis; details: NCI-H460, 48 h, read-out: GI; summary of the method: as §1
SK-MEL-28 = assay: Growth inhibition of human SK-MEL-28 cells at 10 uM after 48 hrs by coulter counter analysis; details: SK-MEL-28, 48 h, read-out: GI; summary of the method: as §1
HOP-62 = assay: Growth inhibition of human HOP62 cells at 10 uM after 48 hrs by coulter counter analysis; details: HOP-62, 48 h, read-out: GI; summary of the method: as §1
SF-539 = assay: Growth inhibition of human SF539 cells at 10 uM after 48 hrs by coulter counter analysis; details: SF-539, 48 h, read-out: GI; summary of the method: as §1
HT-29 = assay: Growth inhibition of human HT-29 cells at 10 uM after 48 hrs by coulter counter analysis; details: HT-29, 48 h, read-out: GI; summary of the method: as §1
SK-MEL-2 = assay: Growth inhibition of human SK-MEL-2 cells at 10 uM after 48 hrs by coulter counter analysis; details: SK-MEL-2, 48 h, read-out: GI; summary of the method: as §1
OVCAR-3 = assay: Growth inhibition of human OVCAR3 cells at 10 uM after 48 hrs by coulter counter analysis; details: OVCAR-3, 48 h, read-out: GI; summary of the method: as §1
MDA-MB-231 = assay: Growth inhibition of human MDA-MB-231 cells at 10 uM after 48 hrs by coulter counter analysis; details: MDA-MB-231, 48 h, read-out: GI; summary of the method: as §1
LOX IMVI = assay: Growth inhibition of human LOXIMVI cells at 10 uM after 48 hrs by coulter counter analysis; details: read-out: GI; summary of the method: as §1
A498 = assay: Growth inhibition of human A498 cells at 10 uM after 48 hrs by coulter counter analysis; details: A498, 48 h, read-out: GI; summary of the method: as §1
NCI-H226 = assay: Growth inhibition of human NCI-H226 cells at 10 uM after 48 hrs by coulter counter analysis; details: NCI-H226, 48 h, read-out: GI; summary of the method: as §1
CAKI-1 = assay: Growth inhibition of human Caki1 cells at 10 uM after 48 hrs by coulter counter analysis; details: CAKI-1, 48 h, read-out: GI; summary of the method: as §1
BT-549 = assay: Growth inhibition of human BT549 cells at 10 uM after 48 hrs by coulter counter analysis; details: BT-549, 48 h, read-out: GI; summary of the method: as §1
A549 = assay: Growth inhibition of human A549/ATCC cells at 10 uM after 48 hrs by coulter counter analysis; details: A549, 48 h, read-out: GI; summary of the method: as §1
HOP-92 = assay: Growth inhibition of human HOP92 cells at 10 uM after 48 hrs by coulter counter analysis; details: HOP-92, 48 h, read-out: GI; summary of the method: as §1
OVCAR-8 = assay: Growth inhibition of human OVCAR8 cells at 10 uM after 48 hrs by coulter counter analysis; details: OVCAR-8, 48 h, read-out: GI; summary of the method: as §1
T47D = assay: Growth inhibition of human T47D cells at 10 uM after 48 hrs by coulter counter analysis; details: read-out: GI; summary of the method: as §2
OVCAR-5 = assay: Growth inhibition of human OVCAR5 cells at 10 uM after 48 hrs by coulter counter analysis; details: OVCAR-5, 48 h, read-out: GI; summary of the method: as §1
EKVX = assay: Growth inhibition of human EKVX cells at 10 uM after 48 hrs by coulter counter analysis; details: read-out: GI; summary of the method: as §1
OVCAR-4 = assay: Growth inhibition of human OVCAR4 cells at 10 uM after 48 hrs by coulter counter analysis; details: OVCAR-4, 48 h, read-out: GI; summary of the method: as §1
786-0 = assay: Growth inhibition of human 786-0 cells at 10 uM after 48 hrs by coulter counter analysis; details: 786-0, 48 h, read-out: GI; summary of the method: as §1
MDA-MB-435 = assay: Growth inhibition of human MDA-MB-435 cells at 10 uM after 48 hrs by coulter counter analysis; details: MDA-MB-435, 48 h, read-out: GI; summary of the method: as §1
SNB-75 = assay: Growth inhibition of human SNB75 cells at 10 uM after 48 hrs by coulter counter analysis; details: SNB-75, 48 h, read-out: GI; summary of the method: as §2

Compound Cc1cnc(NC(=O)CN2CCN(c3ccccc3)CC2)s1 has an inhibition of growth at 10 µM (K562) of under 10%, an inhibition of growth at 10 µM (ACHN) of under 10% and an inhibition of growth at 10 µM (SNB-19) of under 10%. The inhibition of growth at 10 µM (HCC 2998) was under 10%, the inhibition of growth at 10 µM (NCI-H522) was under 10% and the inhibition of growth at 10 µM (MDA-MB-468) was under 10%. It also gave an inhibition of growth at 10 µM (KM12) of under 10%, an inhibition of growth at 10 µM (SN12C) of under 10% and an inhibition of growth at 10 µM [1] of under 10%. It also gave an inhibition of growth at 10 µM (UO-31) of 13.1%, an inhibition of growth at 10 µM (SK-MEL-5) of under 10% and an inhibition of growth at 10 µM (NCI-H460) of under 10%. The inhibition of growth at 10 µM (SK-MEL-28) was under 10%, the inhibition of growth at 10 µM (HOP-62) was under 10% and the inhibition of growth at 10 µM (SF-539) was under 10%. It also gave an inhibition of growth at 10 µM (HT-29) of under 10%, an inhibition of growth at 10 µM (SK-MEL-2) of under 10% and an inhibition of growth at 10 µM (OVCAR-3) of under 10%. For the same compound, the inhibition of growth at 10 µM (MDA-MB-231) was under 10%, the inhibition of growth at 10 µM (LOX IMVI) was under 10% and the inhibition of growth at 10 µM (A498) was under 10%. It also gave an inhibition of growth at 10 µM (NCI-H226) of under 10%, an inhibition of growth at 10 µM (CAKI-1) of under 10% and an inhibition of growth at 10 µM (BT-549) of under 10%. It also gave an inhibition of growth at 10 µM (A549) of under 10%, an inhibition of growth at 10 µM (HOP-92) of under 10% and an inhibition of growth at 10 µM (OVCAR-8) of under 10%. It also gave an inhibition of growth at 10 µM (T47D) of under 10%, an inhibition of growth at 10 µM (OVCAR-5) of under 10% and an inhibition of growth at 10 µM (EKVX) of 12.1%. The inhibition of growth at 10 µM (OVCAR-4) was under 10%, the inhibition of growth at 10 µM (786-0) was under 10% and the inhibition of growth at 10 µM (MDA-MB-435) was under 10%. The inhibition of growth at 10 µM (SNB-75) was under 10%.
Work on Cc1cnc(NC(=O)CCN2CCN(c3ccccc3)CC2)s1 yielded an inhibition of growth at 10 µM (K562) of under 10%, an inhibition of growth at 10 µM (ACHN) of under 10% and an inhibition of growth at 10 µM (SNB-19) of under 10%. For the same compound, the inhibition of growth at 10 µM (HCC 2998) was under 10%, the inhibition of growth at 10 µM (NCI-H522) was under 10% and the inhibition of growth at 10 µM (MDA-MB-468) was under 10%. It also gave an inhibition of growth at 10 µM (KM12) of under 10%, an inhibition of growth at 10 µM (SN12C) of under 10% and an inhibition of growth at 10 µM [1] of under 10%. The inhibition of growth at 10 µM (UO-31) was 12.8%, the inhibition of growth at 10 µM (SK-MEL-5) was under 10% and the inhibition of growth at 10 µM (NCI-H460) was under 10%. It also gave an inhibition of growth at 10 µM (SK-MEL-28) of under 10%, an inhibition of growth at 10 µM (HOP-62) of under 10% and an inhibition of growth at 10 µM (SF-539) of under 10%. For the same compound, the inhibition of growth at 10 µM (HT-29) was under 10%, the inhibition of growth at 10 µM (SK-MEL-2) was under 10% and the inhibition of growth at 10 µM (OVCAR-3) was under 10%. For the same compound, the inhibition of growth at 10 µM (MDA-MB-231) was under 10%, the inhibition of growth at 10 µM (LOX IMVI) was under 10% and the inhibition of growth at 10 µM (A498) was under 10%. The inhibition of growth at 10 µM (NCI-H226) was under 10%, the inhibition of growth at 10 µM (CAKI-1) was under 10% and the inhibition of growth at 10 µM (BT-549) was under 10%. It also gave an inhibition of growth at 10 µM (A549) of under 10%, an inhibition of growth at 10 µM (HOP-92) of under 10% and an inhibition of growth at 10 µM (OVCAR-8) of under 10%. It also gave an inhibition of growth at 10 µM (T47D) of under 10%, an inhibition of growth at 10 µM (OVCAR-5) of under 10% and an inhibition of growth at 10 µM (EKVX) of 11.4%. The inhibition of growth at 10 µM (OVCAR-4) was under 10%, the inhibition of growth at 10 µM (786-0) was under 10% and the inhibition of growth at 10 µM (MDA-MB-435) was under 10%. The inhibition of growth at 10 µM (SNB-75) was under 10%.
